# Measurements published in publication PMC11015380 (Heliyon, 2024).
# How the values were obtained:
# [1] = system: AGS (G12D); assay: WST cell viability assay, AGS cells; assay type: cell-based; settings: Homo sapiens, 72 h, read-out: IC50 AGS (G12D)
# [2] = system: AsPC1 (G12D); assay: WST cell viability assay, AsPC1 cells; assay type: cell-based; settings: Homo sapiens, ASPC1, 72 h, read-out: IC50 AsPC1 (G12D)
# [3] = system: SNU1197 (G12D); assay: WST cell viability assay, SNU1197 cells; assay type: cell-based; settings: 72 h, read-out: IC50 SNU1197 (G12D)
# [4] = system: Hek293 (Normal); assay: WST cell viability assay, Hek293 cells; assay type: cell-based; settings: Homo sapiens, HEK293, 72 h, read-out: IC50 Hek293 (Normal)
# [5] = system: MKN1 (KRAS wild-type) cells; assay: Annexin V-FITC/PI apoptosis detection assay, MKN1 cells; assay type: cell-based; settings: MKN1, 0, 2.5, and 5 μM, 24 h, flow cytometry
# Summary of the method: (§1)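 AGS or MKN1 cells were seeded at 3–5 × 10^5 cells/well in 6-well plates and grown overnight. They were treated with test compound at 0, 2.5 or 5 μM for 24 h. Cells were harvested, PBS-washed and resuspended in 1X binding buffer.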
# [6] = system: AsPC1 tumor; assay: In vivo antitumor efficacy study, AsPC1 xenograft; design: species or system female BALB/c nude mice; settings: 15 mg/kg i.p. once daily for 14 days
# Summary of the method: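 Female BALB/c nude mice (5–6 weeks) received 5.0 × 10^6 AsPC1 cells s.c. into the right hind flank in PBS. At tumour volume >100 mm3, mice were randomised to vehicle or test compound at 15 mg/kg i.p. once daily for 14 days (10% DMSO, 40% PEG300, 5% Tween-80, 45% saline; 200 μL/mouse). Tumours were measured by caliper thrice weekly and body weight twice weekly. TGI (%) = (1 − RTVtreatment/RTVcontrol) × 100, with RTV relative to day 0.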
# [7] = system: KRAS downstream proteins, including PARP, in MKN1 cells; assay: Immunoblotting of KRAS downstream signals and PARP, MKN1 cells; assay type: cell-based; settings: MKN1, 5 or 7.5 μM, 24 h
# Summary of the method: (§2)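 Cells (3–5 × 10^5/well, 6-well plates) were grown overnight, then given DMSO or test compound at 5 or 7.5 μM for 24 h. Lysis was in RIPA with protease/phosphatase inhibitors, with BCA protein assay. Equal protein was run on 8–12% SDS-PAGE and transferred to nitrocellulose. Blots were blocked in 5% milk/TBST, probed overnight at 4 °C (ERK, pERK, AKT, pAKT, S6, pS6, PARP), then HRP secondary 1 h, ECL. Bands were normalised to β-actin (n = 2).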
# [8] = system: pERK, pAKT, pS6, cleaved PARP in AGS cells; assay: Immunoblotting of KRAS downstream signals and PARP, AGS cells; assay type: cell-based; settings: 5 or 7.5 μM, 24 h
# Summary of the method: as §2
# [9] = target: KRAS-GTP (active KRAS) in AGS cells (Homo sapiens, UniProt P01116, G12D); assay: GST-RBD pulldown assay, AGS cells; assay type: cell-based; settings: 5 or 7.5 μM, 24 h
# Summary of the method: (§3)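 AGS or MKN1 cells were exposed to DMSO or test compound (0, 5, 7.5 μM) for 24 h and lysed in 1X passive lysis buffer. Lysate (400 μg protein) was incubated overnight with glutathione–GST-RBD to capture GTP-bound KRAS. Pulled-down protein was immunoblotted with anti-KRAS antibody, and band intensity was quantified (n = 2).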
# [10] = system: AGS cells; assay: Annexin V-FITC/PI apoptosis detection assay, AGS cells; assay type: cell-based; settings: AGS, 0, 2.5, and 5 μM, 24 h, flow cytometry
# Summary of the method: as §1
# [11] = target: KRAS-GTP (active KRAS) in MKN1 cells (Homo sapiens, UniProt P01116); assay: GST-RBD pulldown assay, MKN1 cells; assay type: cell-based; settings: MKN1, 5 or 7.5 μM, 24 h
# Summary of the method: as §3
compound,measurement,setting,value
"C#Cc1c(F)ccc2cc(O)cc(-c3ncc4c(N5CC6CCC(C5)N6)nc(OC[C@@]56CCCN5C[C@H](F)C6)nc4c3F)c12 [MRTX1133, reference compound]",IC50,[1],0.0065 µM
same,IC50,[2],0.062 µM
same,IC50,[3],0.037 µM
same,IC50,[4],19.7 µM
"Cl.c1ccc(CN(Cc2ccccc2)c2nc(N3CCC4(CC3)CNC4)c3ncn(Cc4ccccc4)c3n2)cc1 [PU1-1, N,N,9-tribenzyl-6-(2,7-diazaspiro[3.5]nonan-7-yl)-9H-purin-2-amine hydrogen chloride]",IC50,[1],3.2 ± 0.4 µM
same,apoptosis,[5],did not show significant apoptosis
same,body weight change during treatment,[6],no noticeable weight loss
same,TGI (tumor growth inhibition),[6]; day 14,42%
same,"KRAS downstream proteins, including PARP, expression",[7],no protein expression changes
same,"pERK, pAKT, and pS6 levels",[8],significantly decreased
same,levels of cleaved PARP,[8]; versus DMSO-treated group,significantly increased
same,IC50,[2],5.9 ± 0.3 µM
same,IC50,[3],3.8 ± 0.8 µM
same,KRAS-GTP levels,[9],significantly downregulated
same,proportion of early (LR) and late apoptotic (UR) cells,[10],increased
same,IC50,[4],9.2 ± 0.2 µM
same,KRAS-GTP protein expression,[11],no protein expression changes
"Cc1nc(-c2ccc(Cl)cc2)nc(N2CCC3(CC2)CNC3)c1Cc1ccccc1 [PY1-2, 7-(5-benzyl-2-(4-chlorophenyl)-6-methylpyrimidin-4-yl)-2,7-diazaspiro[3.5]nonane, 2,2,2-trifluoroacetic acid]",IC50,[1],3.3 ± 0.6 µM
same,IC50,[2],10.9 ± 0.4 µM
same,IC50,[4],9.1 ± 0.7 µM
